From PubChem BioAssay
Sampled rows, rich in hits. Any-hit rate of the full collection: about 2.1%.
CAL PDZ FP-1 = CAL PDZ (human) peptide binding inhibition; inhibition, % at 24.9 µM; actives 0.92% (n = 300,000); purified CAL PDZ, TMR-peptide fluorescence polarization, 1 h; Q9HD26; AID 602252;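 active = mean inhibition of at least 30% with at least half of replicates also reaching 30%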;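 also: 0% = DMSO neutral control and 100% = excess unlabeled competitor peptide PRC23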
SR-BI DiI inh = mouse SR-BI HDL lipid transfer inhibition; ldlA[mSR-BI] CHO cells, DiI-HDL uptake fluorescence, 3 h; inhibition, % at 12.5 µM; actives 0.96% (n = 320,000);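 active = mean replicate inhibition of at least 70% and a set share of replicates each scoring 70 or more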;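 also: 0% = median of neutral control wells and 100% = median of positive control wells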
Target sequence (Q61009 whole entry, looked up): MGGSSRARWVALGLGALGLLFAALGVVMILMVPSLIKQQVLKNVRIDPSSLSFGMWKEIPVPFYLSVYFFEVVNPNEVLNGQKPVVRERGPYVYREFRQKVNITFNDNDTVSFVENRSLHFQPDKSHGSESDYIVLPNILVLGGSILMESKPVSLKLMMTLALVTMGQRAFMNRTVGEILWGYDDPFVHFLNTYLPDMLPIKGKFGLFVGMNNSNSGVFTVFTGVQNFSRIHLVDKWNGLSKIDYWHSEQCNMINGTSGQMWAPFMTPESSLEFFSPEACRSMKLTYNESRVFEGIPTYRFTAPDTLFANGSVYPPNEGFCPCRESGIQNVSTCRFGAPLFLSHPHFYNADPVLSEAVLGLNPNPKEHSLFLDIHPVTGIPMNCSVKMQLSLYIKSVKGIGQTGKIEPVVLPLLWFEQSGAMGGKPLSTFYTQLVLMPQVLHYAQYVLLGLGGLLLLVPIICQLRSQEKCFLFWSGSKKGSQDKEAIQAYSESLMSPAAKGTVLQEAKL
CAL PDZ FP-2 = blocks peptide binding to human CAL PDZ domain; actives 0.02% (n = 330,000); purified CAL PDZ, TMR-peptide fluorescence polarization, 1 h; inhibition, % at 20 µM; Q9HD26;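 active = highest replicate inhibition of at least 40%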;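 also: plate controls were DMSO neutral control wells for no effect and unlabeled competitor peptide control wells for full effect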
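System: tagged CAL PDZ domain. Schedule: 1 h room-temperature incubation prior to read. Signal: fluorescence polarization (mP). Measure: percent inhibition from loss of millipolarization.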
SR-BI uptake up = SR-BI HDL lipid transfer activation; CHO ldlA[mSR-BI] cells, DiI-HDL uptake fluorescence, 3 h; 100 = double the neutral-control signal; actives 0.096% (n = 320,000); AID 504775; activation, % at 12.5 µM;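 active = mean replicate activation of at least 60% and every replicate at or above 60%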;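 also: 0% = median plate neutral-control signal and 100% = twice that signal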
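Material: SR-BI-overexpressing, LDLR-lacking CHO cells | Dosing: Single compound concentration, delivered by pin transfer | Probe or stimulus: Labelled HDL, 10 µg/mL | Signal: Bottom-read cell fluorescence after medium removal, ex 550/em 595 nm | Schedule: 3 h, 37 °C | Evaluation: HDL uptake via cellular fluorescence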
ARNT TACC3 PPI = ARNT/TACC3 interaction disruption. Q9Y6A5. AlphaScreen His-ARNT PAS-B/GST-TACC3 binding, luminescence; TACC3 fragment carries E629A point mutation. inhibition, % at 9.99 µM. actives 0.66% (n = 390,000);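 active = mean inhibition of replicates at least 50% and at least half of replicates each reaching 50%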;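 also: 0% = complete ARNT plus TACC3 wells and 100% = ARNT alone without TACC3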
miR-122 sensor = miR-122 inhibition in Huh7 cells; Huh7 miR-122 Renilla luciferase sensor, 48 h; neutral wells = 0, positive control = 100; actives 0.3% (n = 340,000); activation (reporter increase), % at 12.5 µM;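 active = mean replicate activation score at least 90 and every replicate individually at or above 90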;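 also: higher luciferase means less miR-122 activity so hits act as miR-122 inhibitors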
Active calls of the source: *; / = no result given; [ ] = dose if it differs, or a comment.

SMILES	CAL PDZ FP-1	SR-BI DiI inh	CAL PDZ FP-2	SR-BI uptake up	ARNT TACC3 PPI	miR-122 sensor
CCCCCCNS(=O)(=O)c1ccc(Cl)s1	-2.6	-24.3	-1.9	24.3	-2.4	209.3*
C[C@@H]1CCCCO[C@@H](CN(C)Cc2ccc(Cl)c(Cl)c2)[C@@H](C)CN([C@@H](C)CO)C(=O)c2cc(NC(=O)C3CCCCC3)ccc2O1	/	/	/	/	-3.2	1.1[16.7 µM]
COc1ccc(C(C)NC(=O)c2ccc(Cl)cc2)cc1OC (stereo not drawn)	-3.0	-2.3	1.0	2.3	-0.5	/
COc1cc(NC(=O)c2cc3c(C)nc4ccccc4c3o2)cc(OC)c1OC	-1.7	73.3*	-1.4	-73.3	42.0	/
Cc1c(NC(=O)CSc2nnc3c4ccccc4n(CCc4ccccc4)c3n2)c(=O)n(-c2ccccc2)n1C	-7.3	81.6*	-2.5	-81.6	-2.1	22.6
COC(=O)c1ccccc1NC(=O)C1CCN(C(=O)Cc2ccccc2)CC1	/	48.9	-0.1	/	-6.3	/
COC(=O)C[C@H]1CC[C@@H]2[C@@H](COc3ccc(NC(=O)c4cccc(Cl)c4)cc3C(=O)N2C)O1	/	/	/	/	-4.9	/
CCNC(=O)C[C@H]1CC[C@H]2[C@H](COc3ccc(NC(=O)Nc4ccccc4OC)cc3C(=O)N2C)O1	/	/	/	/	-12.1	3.2[16.7 µM]
C[C@@H]1CN([C@H](C)CO)C(=O)c2cccc(NS(=O)(=O)c3cccs3)c2O[C@@H]1CN(C)S(=O)(=O)c1ccccc1	/	/	/	/	3.0	-1.1[16.7 µM]
O=C1C(Nc2ccccc2)=CC(c2ccc(O)cc2)N1c1ccccc1 (stereo not drawn)	0.6	/	-2.5	/	67.4*	10.3
COc1ccc(NC(=O)N(C)C[C@H]2OCCCC[C@@H](C)Oc3ccc(NC(=O)C4CCCCC4)cc3C(=O)N([C@@H](C)CO)C[C@H]2C)cc1	/	/	/	/	5.7	-0.5[16.7 µM]
Cc1ccc(C(=O)N/C(=C\c2cccs2)C(=O)NCCCn2ccnc2)cc1C	-0.3	-10.1	0.8	10.1	70.8*	0.4
CC1Nc2ncnc(N3CCOCC3)c2N(Cc2ccccc2)C1=O (stereo not drawn)	0.3	-9.2	-1.6	9.2	23.4*	1.7
O=C(CSc1ccc2nnc(-c3ccccn3)n2n1)Nc1ccccc1	-3.3	-23.2	-1.0	23.2	46.7*	-2.9
COc1cccc(NC(=O)c2sc3ncn(CC(=O)N4CCN(c5ccccn5)CC4)c(=O)c3c2C)c1	-1.9	78.9*	-1.9	-78.9	-4.0	1.6
COc1ccc(CN(C)C[C@H]2OCCCC[C@H](C)Oc3ccc(NC(=O)Nc4ccccc4)cc3C(=O)N([C@H](C)CO)C[C@H]2C)cc1	/	/	/	/	2.3	-1.9[16.7 µM]
Cc1occc1C(=O)N/N=C/c1c(O)ccc2ccccc12	-1.5	114.0*	-0.7	-114.0	/	-17.7
C[C@H](CO)N1C[C@H](C)[C@@H](CN(C)CC2CCCCC2)OCCCC[C@H](C)Oc2ccc(NC(=O)C3CCCCC3)cc2C1=O	/	/	/	/	0.3	-9.2[16.7 µM]
Cn1c(NCc2ccco2)nc2c1c(=O)n(Cc1ccc(Cl)c(Cl)c1)c(=O)n2C	75.9*	24.4	-0.5	-24.4	-2.8	-9.5
COc1ccc(NC2=C(NCCO)C(=O)c3ccccc3C2=O)cc1	-5.0	8.3	-2.7	-8.3	59.6*	/
CC(=O)c1c(O)cc(C)n(Nc2nc(C)cc(C)n2)c1=O	-2.0	0.8	-0.5	-0.8	72.5*	-6.3
CNC(=O)C[C@@H]1CC[C@@H]2[C@H](COc3ccc(NC(=O)Nc4cc(C)cc(C)c4)cc3C(=O)N2C)O1	/	/	/	/	-6.7	2.9[16.7 µM]
O=C(NCc1ccc(Cl)cc1)c1ccc(CNc2c(N3CCOCC3)c(=O)c2=O)cc1	69.4*	5.4	-1.0	-5.4	-5.2	15.0
CCC(CC)c1nnc(NC(=O)CCS(=O)(=O)Cc2ccccc2)s1	41.2*	-6.0	-0.7	6.0	/	-7.9
Cc1noc(C)c1S(=O)(=O)Nc1ccc2c(c1)CC(=O)N([C@@H](C)CO)C[C@@H](C)[C@H](CN(C)S(=O)(=O)c1ccccc1)O2	/	/	/	/	3.4	1.3[16.7 µM]
CN(C)c1ccc(C=NNc2nc3c([nH]2)c(=O)n(C)c(=O)n3C)cc1	-3.1	21.8	0.1	-21.8	-4.6	16.5
CC(C)c1ccc(NS(=O)(=O)c2ccc(-n3cccn3)cc2)cc1	-3.7	/	-2.4	/	-4.1	21.1
COc1ccc(/C=C2/N=C(SCC(=O)Nc3cc(C)on3)N(c3ccccc3)C2=O)cc1	-1.6	-3.4	0.0	3.4	-0.6	-8.7
